Results collected from several papers.
Protocols differ between the studies behind these lines. In brackets after ≈: the same amount, converted by molar mass.

| SMILES | organism | test | system | conditions | measurement | result |
| --- | --- | --- | --- | --- | --- | --- |
| c1ccc(-c2nc3n(c2-c2cccnc2)CCC3)nc1 | Leishmania infantum | parasite growth | – | intracellular, amastigote | IC50 | > 64 µM |
| O=C(N[C@@H](Cc1ccccc1)C(=O)c1cc(-c2ccccc2)no1)[C@H](Cc1ccccc1)NC(=O)N1CCOCC1 (mixture of isomers) | Leishmania infantum | parasite growth | – | intracellular, amastigote | IC50 | > 64 µM |
| CCOC(=O)C1=C(C)N2NC(c3ccccc3O)N(C(Cc3c[nH]c4ccccc34)C(=O)O)C2=NC1c1ccc(Cl)cc1 (centres unmarked) | Streptococcus pyogenes | microbial growth | ATCC19615 | 10 µg/mL, 24 h | inhibition zone | 18 mm |
| CC(C)CN(c1ccc(F)cc1)c1c(-c2ccccn2)nc2ccccn12 | Leishmania infantum | parasite growth | – | 5 days, intracellular, amastigote | EC50 | 0.794 µM |
| CCCCC(=O)N1C(=O)/C(=C(/C)O)C(=O)C1CC(C)C (centres unmarked) | Stenotrophomonas maltophilia | microbial growth | ATCC13637 | – | MIC | > 200 µg/mL |
| O=C(O)CN1C(=O)/C(=C/c2ccc(-c3ccc(N(c4ccccc4)c4ccccc4)cc3)c3ccccc23)NC1=S | Streptococcus pyogenes | microbial killing, broth dilution | ATCC19615 | – | MBC | > 1000 µg/mL |
| CN[C@H](CC(C)C)C(=O)N[C@H]1C(=O)N[C@@H](CC(N)=O)C(=O)N[C@H]2C(=O)N[C@H]3C(=O)N[C@H](C(=O)N[C@H](C(=O)O)c4cc(O)cc(O)c4-c4cc3ccc4O)[C@H](O)c3ccc(c(Cl)c3)Oc3cc2cc(c3O[C@@H]2O[C@H](CO)[C@@H](O)[C@H](O)[C@H]2O[C@H]2C[C@](C)(N)[C@H](O)[C@H](C)O2)Oc2ccc(cc2Cl)[C@H]1O | Streptococcus pyogenes | microbial killing | – | – | MBC | > 32 µg/mL |
| O=C1C(=Cc2cc(O)cc(O)c2)Oc2ccccc21 | Streptococcus mutans | microbial growth | UA159 | 50 µM | inhibition | 30% |
| O=C(N[C@@H](Cc1ccccc1)C(=O)c1cc(-c2ccccc2)on1)[C@H](Cc1ccccc1)NC(=O)N1CCOCC1 (single isomer, unassigned) | Leishmania infantum | parasite growth | – | intracellular, amastigote | IC50 | > 64 µM |
| O=C1NC(=S)N/C1=C\c1ccc(-c2ccc(N(c3ccccc3)c3ccccc3)cc2)cc1 | Streptococcus mutans | microbial growth, broth dilution | ATCC25175 | – | MIC | > 1000 µg/mL |
| O=C1C(=Cc2ccc(O)c(O)c2)Oc2ccccc21 | Streptococcus mutans | microbial growth | UA159 | 50 µM | inhibition | 40% |
| O=C1NC(=S)N/C1=C\c1ccc(-c2ccc(N(c3ccccc3)c3ccccc3)cc2)c2ccccc12 | Streptococcus pyogenes | microbial growth, broth dilution | ATCC19615 | – | MIC | > 1000 µg/mL |
| CCCCCCCCCCCCCCCCC#CC(=O)O | Leishmania infantum | parasite growth | mouse Splenocyte | 72 h, intracellular, amastigote | IC50 | 11.7 µM |
| CCCCCCC/C=C/C(=O)N1C(=O)/C(=C(/C)O)C(=O)C1Cc1ccc(OC(C)(C)C)cc1 (centres unmarked) | Stenotrophomonas maltophilia | microbial growth | ATCC13637 | – | MIC | > 200 µg/mL |
| O=C(O)CN1C(=O)/C(=C/c2c3ccccc3c(-c3ccc(N(c4ccccc4)c4ccccc4)cc3)c3ccccc23)NC1=S | Streptococcus mutans | microbial growth, broth dilution | ATCC25175 | – | MIC | > 1000 µg/mL |
| CC(=O)C1=C(C)N2NC(c3ccccc3O)N(C(Cc3c[nH]c4ccccc34)C(=O)O)C2=NC1c1ccc(Cl)cc1 (centres unmarked) | Streptococcus pyogenes | microbial growth | ATCC19615 | 10 µg/mL, 24 h | inhibition zone | 18 mm |
| CN(c1ccc(F)cc1)c1c(-c2ccccn2)nc2ccccn12 | Leishmania infantum | parasite growth | – | 5 days, intracellular, amastigote | EC50 | 1 µM |
| O=C(O)CN1C(=O)/C(=C/c2c3ccccc3c(-c3ccc(N(c4ccccc4)c4ccccc4)cc3)c3ccccc23)SC1=S | Streptococcus pyogenes | microbial killing, broth dilution | ATCC19615 | – | MBC | > 1000 µg/mL |

| SMILES | organism | test | system | conditions | measurement | result |
| --- | --- | --- | --- | --- | --- | --- |
| CS(=O)(=O)c1ccc(-c2c(-c3ccccn3)nc3n2CCC3)cc1 | Leishmania infantum | parasite growth | – | intracellular, amastigote | IC50 | > 64 µM |
| C[Si](C)(C)c1cc(C(=O)[C@H](Cc2ccccc2)NC(=O)[C@H](Cc2ccccc2)NC(=O)N2CCOCC2)no1 (single isomer, unassigned) | Leishmania infantum | parasite growth | – | intracellular, amastigote | IC50 | > 64 µM |
| CC(=O)C1=C(C)N2NC(C)(c3ccccc3O)N(C(C)C(=O)O)C2=NC1c1ccc(Cl)cc1 (centres unmarked) | Streptococcus pyogenes | microbial growth | ATCC19615 | 15 µg/mL, 24 h | inhibition zone | 18 mm |
| c1ccc(-c2nc3n(c2-c2ccncc2)CCC3)nc1 | Leishmania infantum | parasite growth | – | 5 days, intracellular, amastigote | EC50 | > 63.1 µM |
| CCCCCCC/C=C/C(=O)N1C(=O)/C(=C(\O)c2ccc(F)cc2)C(=O)C1CC(C)C (centres unmarked) | Stenotrophomonas maltophilia | microbial growth | ATCC13637 | – | MIC | 50 µg/mL (≈ 116 µM) |
| O=C(N[C@@H](Cc1ccccc1)C(=O)c1nc2ccccc2o1)[C@H](Cc1ccccc1)NC(=O)N1CCOCC1 | Leishmania infantum | parasite growth | – | intracellular, amastigote | IC50 | > 64 µM |
| CC(=O)C1=C(C)N2NC(c3ccccc3O)N(C(C)C(=O)O)C2=NC1c1ccc(Cl)cc1 (centres unmarked) | Streptococcus pyogenes | microbial growth | ATCC19615 | 15 µg/mL, 24 h | inhibition zone | 17 mm |
| O=C(O)CN1C(=O)/C(=C/c2ccc(-c3ccc(N(c4ccccc4)c4ccccc4)cc3)cc2)SC1=S | Streptococcus pyogenes | microbial killing, broth dilution | ATCC19615 | – | MBC | 500 µg/mL (≈ 957 µM) |
| CC(C(=O)O)N1C2=NC(c3ccc(Cl)cc3)C3=C(OC(C)(C)OC3=O)N2NC1(C)c1ccccc1O (centres unmarked) | Streptococcus pyogenes | microbial growth | ATCC19615 | 15 µg/mL, 24 h | inhibition zone | 22 mm |
| COc1ccc(-c2c(-c3ccccn3)nc3n2CCC3)cc1OC | Leishmania infantum | parasite growth | – | 5 days, intracellular, amastigote | EC50 | 2 µM |
| CC1(c2ccccc2O)Nn2c(nc(-c3ccc(Cl)cc3)c(C#N)c2=O)N1C(Cc1c[nH]c2ccccc12)C(=O)O (centres unmarked) | Streptococcus pyogenes | microbial growth | ATCC19615 | 15 µg/mL, 24 h | inhibition zone | 32 mm |
| O=C1NC(=S)S/C1=C\c1c2ccccc2c(-c2ccc(N(c3ccccc3)c3ccccc3)cc2)c2ccccc12 | Streptococcus mutans | microbial killing, broth dilution | ATCC25175 | – | MBC | > 1000 µg/mL |
| CCOC(=O)C1=C(C)N2NC(C)(c3ccccc3O)N(C(Cc3c[nH]c4ccccc34)C(=O)O)C2=NC1c1ccc(Cl)cc1 (centres unmarked) | Streptococcus pyogenes | microbial growth | ATCC19615 | 10 µg/mL, 24 h | inhibition zone | 17 mm |
| Fc1ccc(Nc2c(-c3ccccn3)nc3ccccn23)cc1 | Leishmania infantum | parasite growth | – | intracellular, amastigote | IC50 | 8.11 µM |
| N#Cc1c(-c2ccc(Cl)cc2)nc2n(c1=O)NC(c1ccccc1O)N2C(Cc1c[nH]c2ccccc12)C(=O)O (centres unmarked) | Streptococcus pyogenes | microbial growth | ATCC19615 | 15 µg/mL, 24 h | inhibition zone | 34 mm |
| Fc1ccc(NCc2c(-c3ccccn3)nc3ccccn23)cc1 | Leishmania infantum | parasite growth | – | intracellular, amastigote | IC50 | > 64 µM |
| O=C(N[C@@H](Cc1ccccc1)C(=O)c1cn(COCc2ccccc2)nn1)[C@H](Cc1ccccc1)NC(=O)N1CCOCC1 | Leishmania infantum | parasite growth | – | intracellular, amastigote | IC50 | > 64 µM |
